Compounds with a hit are over-represented: about 4.3% of the library has one in this group of screens.
ALR H2O2 inh – inhibitors of human ALR sulfhydryl oxidase, primary screen, biochemical, H2O2 detection, HRP-luminol luminescence, single point. purified ALR, DTT oxidation. inhibition, % (no concentration beside the values). hit rate 3.8% among 290,000;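 active = mean replicate inhibition above about 79%, with every replicate also reaching it, limit read from the data; inconclusive = only one of the two criteria met; inactive = mean below limit and not every replicate reaching it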
RBBP9 inh – human RBBP9 inhibitors, primary screen, biochemical, fluorescence polarization, FP-Rh probe, HTS | Serine hydrolase RBBP9 (Homo sapiens), O75884 | recombinant RBBP9 | inhibition, % at 7.94 µM | hit rate 0.2% among 220,000 | AID 1515, 2009;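 active = inhibition above the campaign mean of all tested compounds plus 3 SD, cut at about 14% in these data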;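 note: plate controls were DMSO wells with RBBP9 for no effect and wells lacking RBBP9 protein for full effect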
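System: RBBP9 protein | Quantity: 2.5 µM RBBP9 dispensing solution, before mixing | Reagent: FP-Rh probe, 375 nM dispensing solution | Timing: Enzyme-compound preincubation 30 min, then probe labeling 45 min, 25 °C | Measured by: Fluorescence polarization | Read-out: % inhibition | Replication: One well per compound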
UBC9 SUMO inh – inhibitors of in vitro SUMOylation cascade, primary screen, biochemical, HTRF, uHTS | SUMO-conjugating enzyme UBC9 (Homo sapiens), P63279 | HTRF SUMOylation assay, SAE1/SAE2 + UBC9 | hit rate 0.36% among 290,000 | AID 2006, 2009 | inhibition, % at 35 µM; in the data active = inhibition above about 50%, passing the limit was not always enough; inconclusive = no clear call, values can overlap the other calls
UBC13 inh – UBC13 polyubiquitin chain formation inhibitors, primary screen, biochemical, TR-FRET, uHTS | inhibition, % at 20 µM | AID 485273, 2010 | hit rate 0.47% among 330,000; in the data active = inhibition above about 45%, passing the limit was not always enough; inconclusive = no clear call, values can overlap the other calls
Rin1 Abl inh – inhibitors of Rin1-Abl protein binding, primary screen, biochemical, TR-FRET; hit rate 0.4% among 360,000; inhibition, % at 7.35 µM; Tyrosine-protein kinase ABL1 (Homo sapiens) + Ras and Rab interactor 1 (Homo sapiens), …; in the data active = inhibition above about 5%, passing the limit was not always enough
PREPL inh – PREPL enzyme inhibitors, primary screen, biochemical, fluorescence polarization | Prolyl endopeptidase-like (Homo sapiens), Q4J6C6 | recombinant PREPL, fluorescence polarization activity-based probe | inhibition, % at 5.96 µM | hit rate 0.68% among 320,000 | AID 2751, 2010; in the data active = inhibition above about 43%;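 note: 0% = enzyme with DMSO and 100% = wells lacking enzyme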
Active calls of the source: *; u = inconclusive; x = not tested or not shown.

SMILES	ALR H2O2 inh	RBBP9 inh	UBC9 SUMO inh	UBC13 inh	Rin1 Abl inh	PREPL inh
O=C(CSc1ccncc1)Nc1ccc(S(=O)(=O)Nc2nccs2)cc1	99*	-8	10	-5	0	10
Cc1cc(Cn2nc(-c3ccccc3)cc2C(=O)NCc2cccs2)on1	5	x	x	6	3	-1
CCOc1ccc(CNc2ccc3c(c2)ncn3C)cc1	82*	-7	12	-9	-1	15
Nc1ccc(N=Nc2ccccc2O)c(N)c1	83*	x	x	-415	-4	31
O=C1CN(C(=O)COC(=O)c2ccc(Cl)c(S(=O)(=O)N3CCCCC3)c2)c2ccccc2N1	x	x	x	2	4	11
Cc1oc(-c2ccccc2F)nc1CS(=O)CC(=O)NC1CCCCC1 (stereo unspecified)	98*	x	8	-2	-2	16
O=C(CC1C(=O)Nc2ccccc2N1CC(=O)N1CCCC1)Nc1ccc(Br)cc1 (stereo unspecified)	98*	x	x	5	0	19
CCn1c(C)nc2cc(N)ccc21	98*	8	14	-10	0	18
CCC(C)c1ccc(OCC(=O)Nc2ccc(CN3CCOCC3)cc2)cc1 (stereo unspecified)	-6	x	0	14	1	x
COc1cc(/C=N/n2cnnc2)ccc1OC(=O)c1cccnc1	x	-9	3	-31	3	7
Nc1nc(C(=O)N2CCOCC2)nn1C(=O)c1ccc(Cl)cc1	86*	0	8	29	-1	8
COc1ccccc1NC(=O)CSCc1ccc([N+](=O)[O-])cc1	x	2	15	3	3	-4
CCCOC(=O)c1c(NC(=O)CCC(=O)O)sc2c1CCCCC2	89*	-5	-3	-1	1	17
CC1CCc2nc(/C(C#N)=C/c3cccnc3)sc2C1 (stereo unspecified)	97*	-3	29	-1	-1	5
Cc1cc(N2C(=O)C(O)=C(C(=O)c3ccc(C)o3)C2c2ccc([N+](=O)[O-])cc2)no1 (stereo unspecified)	97*	x	5	-3	3	4
CC(C)c1ccc(C2c3[nH]c4ccccc4c3C[C@H]3C(=O)N(c4ccccc4C(=O)N4CCC[C@@H]4C(=O)O)C(=O)N23)cc1 (stereo partly specified)	98*	x	10	-30	0	0
Cc1occc1C(=O)NC(C)CCc1ccccc1 (stereo unspecified)	-5	0	13	0	1	-7
Cc1ccc(NC(=S)NC(=O)C2CCC2)cc1C	15	x	12	-6	0	0
CC(C)[C@H](NC(=O)[C@@H]1Cc2c([nH]c3ccccc23)C2c3ccccc3C(=O)N21)C(=O)NCC1CCCO1 (stereo partly specified)	1	x	6	18	-6	-3
COc1ccc(NC2CCCN(Cc3cccc4cnccc34)C2)cc1OC (stereo unspecified)	95*	x	-22	-4	-2	3
O=c1cc(CN2CCCCC2)c2ccccc2o1	x	x	x	x	-1	x
O=C(NCc1n[nH]c(=S)n1-c1ccc(Br)cc1)c1ccc(S(=O)(=O)N2CCCC2)cc1	91*	-6	8	-14	2	5
COc1ccc(NC2CCCN(C(=O)c3c(C)noc3C)C2)cc1 (stereo unspecified)	99*	x	7	1	2	3
CC(OC(=O)CCC(=O)c1ccc(F)cc1)C(=O)NC1CCCCC1C (stereo unspecified)	-1	x	11	-4	1	1
O=S(=O)(Nc1ccc(C(O)(C(F)(F)F)C(F)(F)F)cc1)c1cccc2cccnc12	x	x	x	x	-2	x
SMILES	ALR H2O2 inh	RBBP9 inh	UBC9 SUMO inh	UBC13 inh	Rin1 Abl inh	PREPL inh
O=C(Cn1cnc2ccccc2c1=O)NCCC(=O)N1CCN(c2ccccc2)CC1	96*	-10	10	4	-4	-12
CCN(CCC#N)c1ccc(/C=N/Nc2nc(C)cc(=O)[nH]2)c(C)c1	99*	-7	-18	0	-6	4
CCC(=O)Nc1nc(-c2ccc3c(c2)OCCO3)cs1	86*	-4	1	8	-1	8
Cc1ccc(-c2csc(NC(=O)/C=C/c3ccco3)c2C(=O)O)cc1	97*	-5	0	-18	-2	2
CCOC(=O)C1CCN(C2=NC(=O)/C(=C/c3ccc(O)cc3)S2)CC1	98*	x	-1	-2	1	1
CCn1cnc2cc(NCc3ccc(Br)cc3)ccc21	86*	x	18	-4	x	42
CC(=O)Nc1c2c(nn1-c1ccc(Cl)cc1)CSC2	0	x	3	4	-3	2
O=C(Oc1coc(CSc2ncccn2)cc1=O)c1cccc([N+](=O)[O-])c1	97*	-4	-12	12	-2	5
COc1ccc(-c2nc(-c3ccccn3)ncc2S(C)(=O)=O)cc1	-21	3	15	-48	0	-1
CC(=O)N1CCN(CC(=O)Nc2cc([N+](=O)[O-])ccc2Cl)CC1	-10	-5	2	-11	5	0
Cc1nc(SCC(=O)NCc2ccco2)c2c3c(sc2n1)CCCC3	97*	-6	25	4	-9	10
Cc1cccc(NC(=S)NNC(=O)c2nn(C)cc2Cl)c1	89*	-6	-34	-8	0	-1
Cc1ccc(C(=O)N/C(=C\c2cn(S(=O)(=O)N(C)C)c3ccccc23)C(=O)NCCN2CCOCC2)cc1	x	x	-5	-2	0	x
CCN(CC)CCn1c2c(c(SCC(=O)Nc3ccc(C)c(F)c3)nc1=O)CCCC2	97*	x	x	6	2	27
COC(=O)C(=CC(=CN(C)C)C=C(C(=O)OC)C(=O)OC)C(=O)OC	x	-8	2	0	-2	4
COc1ccc(NC(=O)CSCC(=O)Nc2sccc2C#N)cc1	99*	x	x	-3	1	10
CCOC(=O)c1nn(-c2ccccc2)c(=O)cc1OCC(=O)Nc1cc(C)ccc1C	-26	x	x	1	3	-20
CCN1C(=O)C2(C(C(=O)c3cc4ccccc4o3)=C(O)C(=O)N2CCCN2CCOCC2)c2ccccc21 (stereo unspecified)	x	-7	8	-55	-30	5

Screening data as filed in PubChem.
